Experimental data pooled from the literature.
Protocols differ between the studies behind these lines.
Target: Serine/threonine-protein kinase PLK3 (PLK3, Homo sapiens, UniProt Q9H4B4)

F[C@@H]1CCN(c2nccc(-c3cnn4ncccc34)n2)C1  remaining binding (binding; 1 µM): 87%
Cc1cnc(Nc2ccc(C(=O)N3CCC(N4CCCC4)CC3)cc2)nc1-c1cc2ccccc2s1  remaining binding (binding, competition with immobilised ligand; 1 µM): 42%
C[C@H](NC(=O)c1cnc2n1[C@](C)(Cc1ccc(C#N)cc1)C(=O)N2c1cc(Cl)c(F)c(Cl)c1)C(=O)NC1(c2ccccn2)CC1  remaining binding (cell-free assay, competition with immobilised ligand; 1 µM): 81%
N#Cc1ccccc1CSc1nnc2c(n1)[nH]c1ccccc12  remaining binding (binding, competition with immobilised ligand; 10 µM): 100%
COc1cnc(Nc2cccc(S(N)(=O)=O)c2)nc1N1CCN(c2ccccc2)CC1  remaining binding (binding, competition with immobilised ligand; 1 µM): 95%
CN(c1nccc(-c2cnn3ncccc23)n1)C1CC1  remaining binding (binding; 1 µM): 86%
COCCOc1nc(-c2ccc(Cl)nc2)nc2c1CN(C(=O)c1ncn3ccccc13)CC2  remaining binding (cell-free assay, competition with immobilised ligand; 0.1 µM): 100%
CN(C)c1ncc(F)c(-c2cnn3ncccc23)n1  remaining binding (binding; 1 µM): 79%
C[C@H](c1ccc(F)cc1)N(Cc1cccc(C(=O)O)c1)C(=O)c1cnc2ccccc2c1  remaining binding (cell-free assay, competition with immobilised ligand; 1 µM): 100%
COc1ncc2cc3ccccc3nc2c1C#N  remaining binding (cell-free assay, competition with immobilised ligand; 5 µM): 69%
C[C@H](c1ccnc(Nc2nc3ccc(-c4cc(N(C)C)ncn4)cc3[nH]2)c1)N1CCN(C(=O)CC(F)(F)F)CC1  remaining binding (cell-free assay, competition with immobilised ligand; 0.1 µM): 100%
O=C(c1ccc(Nc2ncc(Cl)c(-c3cc4ccccc4s3)n2)cc1)N1CCC(N2CCCC2)CC1  remaining binding (binding, competition with immobilised ligand; 1 µM): 58%
CC(C)(C)c1ccc(-c2nc(CBr)nn2-c2cccc(O)c2)cc1  remaining binding (cell-free assay, competition with immobilised ligand; 10 µM): 98%
O=C(O)c1cc(-c2ccc(C3CCNCC3)cc2)c2ccc(-c3ccc(C(F)(F)F)cc3)cc2c1  remaining binding (cell-free assay, competition with immobilised ligand; 1 µM): 100%
C[C@@H]1CCN(c2nccc(-c3cnn4ncccc34)n2)C1  remaining binding (binding; 1 µM): 88%
C[C@@H](c1ccc(-n2cnc3c(N)ncnc32)cc1)N1CCc2nn(C)c(Cc3ccccc3)c2C1=O  remaining binding (binding, competition with immobilised ligand; 0.1 µM): 76%
